Assays:
[1] = Peak plasma concentration was measured in dogs; assay type: ADME, organism-based, Canis lupus familiaris; details: dog
MT2 = assay: Antiviral potency evaluated by measuring accumulation of viral RNA transcripts 3 days after infection of MT-2 cells with HIV-1 RF; assay type: functional; details: Homo sapiens, MT2, 72 h
[2] = biological target: Human immunodeficiency virus type 1 protease (Human immunodeficiency virus 1) (UniProt Q72874); assay: Antiviral activity against mutant virus HIV-1 mutant (84V/82F) strain; assay type: functional
In short: (§1)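 I84V single and I84V/V82F double mutant HIV-1, both from in vitro selection under a cyclic urea inhibitor. IC90 measured by yield reduction assay.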

[3] = biological target: Human immunodeficiency virus type 1 protease (Human immunodeficiency virus 1) (UniProt Q72874); assay: Antiviral activity against ritonavir virus (HIV-1 mutated at 46I/63P/71V/82F/84V and resistant to ritonavir); assay type: functional
In short: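 Mutant HIV-1 viruses carrying protease substitutions seen in ritonavir- or indinavir-treated patient isolates; the ritonavir virus carries 46I/63P/71V/82F/84V. IC90 read from a viral p24 readout, following the earlier method.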

[4] = biological target: Human immunodeficiency virus type 1 protease (Human immunodeficiency virus 1) (UniProt Q72874); assay: Antiviral activity against mutant virus HIV-1 mutant (84V) strain; assay type: functional; in short: as §1
[5] = biological target: Human immunodeficiency virus type 1 protease (Human immunodeficiency virus 1, UniProt Q72874); assay: Inhibitory activity against HIV protease
In short: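 Ki for HIV protease, measured by cleavage of a fluorescent substrate with HPLC analysis, following the earlier method.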

[6] = Oral bioavailability in dog (dose 10 mg/kg); assay type: ADME, organism-based, Canis lupus familiaris; details: in vivo
In short: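 Dogs, n = 3 per group, given 10 mg/kg in a propylene glycol/polyethylene glycol 400/water formulation, dosed orally and intravenously. F% = AUC po/AUC iv, with AUC from time zero to infinity of the plasma concentration-time curve, normalized for dose.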

[7] = biological target: Human immunodeficiency virus type 1 protease (Human immunodeficiency virus 1) (UniProt Q72874); assay: Antiviral activity against indinavir virus (HIV-1 mutated at 10R/63P/71V/82T/84V and resistant to indinavir)

Structure (SMILES)	Cmax [1]	IC90 (MT2)	IC90 mutant/IC90 WT [2]	IC90 mutant/IC90 WT [3]	IC90 mutant/IC90 WT [4]	Ki [5]	bioavailability [6]	IC90 mutant/IC90 WT [7]
Nc1ccc(CN2C(=O)N(Cc3ccc4[nH]ncc4c3)[C@H](Cc3ccccc3)[C@H](O)[C@@H](O)[C@H]2Cc2ccccc2)cc1-n1cncn1	500 nM	35 nM	20	9	1	0.029 nM		
O=C(Cc1ccccn1)c1cccc(CN2C(=O)N(Cc3ccc4[nH]ncc4c3)[C@H](Cc3ccccc3)[C@H](O)[C@@H](O)[C@H]2Cc2ccccc2)c1	700 nM	15 nM	5	10	1	0.073 nM		
CNc1cccc(CN2C(=O)N(Cc3ccc4[nH]ncc4c3)[C@H](Cc3ccccc3)[C@H](O)[C@@H](O)[C@H]2Cc2ccccc2)c1	8000 nM	8 nM				0.039 nM	92%	
Cc1ccc(NC(=O)c2cccc(CN3C(=O)N(Cc4ccc5[nH]ncc5c4)[C@H](Cc4ccccc4)[C@H](O)[C@@H](O)[C@H]3Cc3ccccc3)c2)nc1	< 50 nM	4 nM				0.048 nM		
O=C1N(Cc2ccc(CO)cc2)[C@H](Cc2ccccc2)[C@H](O)[C@@H](O)[C@@H](Cc2ccccc2)N1Cc1ccc(CO)cc1 [DMP-323]		57 nM	97	93	28			18
O=C(Nc1ncc[nH]1)c1cccc(CN2C(=O)N(Cc3cccc(C(=O)Nc4ncc[nH]4)c3)[C@H](Cc3ccccc3)[C@H](O)[C@@H](O)[C@H]2Cc2ccccc2)c1		60 nM	0.7	0.2	0.7			0.4
Nc1ccc(CN2C(=O)N(Cc3ccc4[nH]ncc4c3)[C@H](Cc3ccccc3)[C@H](O)[C@@H](O)[C@H]2Cc2ccccc2)cc1-c1cc[nH]n1		22 nM	20	2.1	2.2	0.025 nM		
Nc1ccc(CN2C(=O)N(Cc3ccc4[nH]ncc4c3)[C@H](Cc3ccccc3)[C@H](O)[C@@H](O)[C@H]2Cc2ccccc2)cc1	10600 nM	11 nM	240	170	31	0.03 nM	100%	
O=C1N(Cc2cccc(-c3nc[nH]n3)c2)[C@H](Cc2ccccc2)[C@H](O)[C@@H](O)[C@@H](Cc2ccccc2)N1Cc1ccc2[nH]ncc2c1		24 nM	18	3.8	3.3	0.041 nM		
CC(=O)c1cccc(CN2C(=O)N(Cc3ccc4[nH]ncc4c3)[C@H](Cc3ccccc3)[C@H](O)[C@@H](O)[C@H]2Cc2ccccc2)c1	1300 nM	15 nM				0.036 nM	25%	
CNc1cc(CN2C(=O)N(Cc3ccc4[nH]ncc4c3)[C@H](Cc3ccccc3)[C@H](O)[C@@H](O)[C@H]2Cc2ccccc2)ccc1F	670 nM	7 nM				0.027 nM	14%	
Nc1cccc(CN2C(=O)N(Cc3ccc4[nH]ncc4c3)[C@H](Cc3ccccc3)[C@H](O)[C@@H](O)[C@H]2Cc2ccccc2)c1	7200 nM	11 nM	200	75	6.8	0.03 nM	93%	20
Nc1cccc(CN2C(=O)N(Cc3cccc(N)c3)[C@H](Cc3ccccc3)[C@H](O)[C@@H](O)[C@H]2Cc2ccccc2)c1 [MOZENAVIR]		130 nM	100	49	10			27
O=C(Nc1nccs1)c1cccc(CN2C(=O)N(Cc3ccc4[nH]ncc4c3)[C@H](Cc3ccccc3)[C@H](O)[C@@H](O)[C@H]2Cc2ccccc2)c1		8 nM	22	9	2	0.016 nM		7.3
O=C(Cn1cncn1)c1cccc(CN2C(=O)N(Cc3ccc4[nH]ncc4c3)[C@H](Cc3ccccc3)[C@H](O)[C@@H](O)[C@H]2Cc2ccccc2)c1	150 nM	51 nM				0.022 nM		

Source: ChEMBL document CHEMBL1131003, “Nonsymmetric P2/P2' cyclic urea HIV protease inhibitors. Structure-activity relationship, bioavailability, and resistance profile of monoindazole-substituted P2 analogues” (J Med Chem, 1998)
